The values below come from ChEMBL document CHEMBL4152319, “5-Hydroxypyrido[2,3-b]pyrazin-6(5H)-one derivatives as novel dual inhibitors of HIV-1 reverse transcriptase-associated ribonuclease H and integrase” (Eur J Med Chem, 2018).

Each structure is given as a SMILES string. A value given as a limit tells only on which side of the number the result lay.

Series [1] concerns the target Human immunodeficiency virus type 1 reverse transcriptase (Human immunodeficiency virus 1, UniProt Q72547). Nature of the series: Inhibition of HIV-1 BH10 reverse transcriptase RNase H activity expressed in Escherichia coli using [32P]-labeled template primer 31Trna/21P as substrate pretreated for 5 mins followed by substrate addition by polyacrylamide gel electrophoresis method. The method in brief: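 Wild-type HIV-1 BH10 RT (20-40 nM) was preincubated with compound for 5 min at 37 °C in 50 mM Tris-HCl pH 8.0, 50 mM NaCl, 5 mM MgCl2, 5% DMSO. Reaction was started with 25 nM 5'-32P-labeled 31Trna/21P and run 20 s at 37 °C. Cleavage products were resolved on denaturing PAGE and quantified by phosphorimaging. IC50 came from dose-response curves over 0.2-100 μM.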

For series [2], the target named is Human immunodeficiency virus type 1 integrase (Human immunodeficiency virus 1, UniProt Q7ZJM1). Put plainly: Inhibition of recombinant HIV1 integrase strand transfer activity using biotin-labeled double-stranded HIV-1 LTR U5 donor DNA substrate pretreated for 5 mins followed by substrate addition and measured after 30 mins by ELISA.
The test system of series [3] is Human immunodeficiency virus 1. Put plainly: Selectivity ratio of IC50 for HIV-1 BH10 reverse transcriptase RNase H activity to IC50 for recombinant HIV1 integrase strand transfer activity. An outline of the steps: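 Ratio of RNase H IC50 to IN IC50. The RNase H IC50 came from the gel-based cleavage assay. The IN IC50 came from an ELISA strand-transfer assay: biotinylated LTR U5 donor DNA on streptavidin plates, full-length recombinant IN added, compound for 5 min at room temperature, then target DNA for 30 min at 37 °C. Products were detected with HRP antibody, TMB and A450.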

In series [4] the test system is Human immunodeficiency virus 1. Put plainly: Antiviral activity against Human immunodeficiency virus 1 3B infected in MT4 cells assessed as protection against virus-induced cytopathic effect measured 5 days post infection by MTT assay. Format: functional, organism-based. The following applies: MT4, 120 h. The method in brief: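 MT-4 cells resuspended at 6×10^5 cells/mL, infected with HIV-1 IIIB at 100-300 CCID50. Serial five-fold compound dilutions were run in triplicate wells. Viability was read by MTT reduction at 540 and 690 nm five days after infection, using the median OD of two or three wells. EC50 is the concentration giving 50% protection from viral cytopathicity.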
In general terms: Protection from cytopathic effect is a common read-out in antiviral testing.

Series [5] in a line: Cytotoxicity against human MT4 cells after 5 days by MTT assay. The series is classed as cell-based. An outline of the steps:
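Mock-infected MT-4 cells at 6×10^5 cells/mL were set up in triplicate wells alongside the infected series, with serial five-fold compound dilutions. Viability was measured by MTT at 540 and 690 nm after five days, using the median OD of two or three wells. CC50 is the concentration reducing viability of mock-infected cells by 50%.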
(In general: Formazan colour is commonly taken as a measure of viable cells.)

Chain of Human immunodeficiency virus type 1 integrase (Q7ZJM1 whole entry): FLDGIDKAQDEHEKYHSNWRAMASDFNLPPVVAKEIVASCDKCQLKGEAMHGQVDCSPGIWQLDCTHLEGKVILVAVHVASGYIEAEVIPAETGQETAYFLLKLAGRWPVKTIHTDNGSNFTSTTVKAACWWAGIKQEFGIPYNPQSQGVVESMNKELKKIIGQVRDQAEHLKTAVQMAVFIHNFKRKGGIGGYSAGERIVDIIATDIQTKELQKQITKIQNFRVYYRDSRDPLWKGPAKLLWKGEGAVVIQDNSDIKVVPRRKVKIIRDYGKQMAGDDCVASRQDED

`COC(=O)c1c(Nc2ccc3ccccc3c2)c2nccnc2n(O)c1=O`: the 50% inhibitory concentration (IC50) in series [1] stood at 5.11 µM; in series [2], 6.74 µM. In series [3], the Ratio IC50 was determined as 0.76. Moreover, the EC50 in series [4] was greater than 7.15 µM. Besides, the CC50 at 120 h in series [5] is 7.15 µM.
For `COC(=O)c1c(Nc2cccc(-c3ccc(OC)c(OC)c3)c2)c2nccnc2n(O)c1=O` the same measures were 4.72 µM, 0.22 µM, 21.4, greater than 1.32 µM and 1.32 µM.
`COC(=O)c1c(Nc2cccc3ccccc23)c2nccnc2n(O)c1=O`: the half-inhibitory concentration (IC50) was 4.3 µM in series [1] and greater than 25 µM in series [2]. Also, the EC50 in series [4] is greater than 1.38 µM. In series [5], this compound returned a half-maximal cytotoxic concentration (CC50) at 120 h of 1.38 µM.
As for `Cc1nnc(C(=O)NC(C)(C)c2nc(C(=O)NCc3ccc(F)cc3)c(O)c(=O)n2C)o1`, in series [4], the 50% effective concentration (EC50) was 0.0117 µM. The same compound returned a cytotoxic concentration (CC50) at 120 h in series [5] greater than 56.2 µM.
As for `COC(=O)c1c(Nc2cccc(-c3cncnc3)c2)c2nccnc2n(O)c1=O`, the IC50 in series [1] stood at 1.85 µM; in series [2] it was 10.8 µM. Besides, the Ratio IC50 in series [3] turned out to be 0.17. Moreover, the EC50 in series [4] is greater than 5.89 µM. Also, in series [5], the CC50 at 120 h came to 5.89 µM.
In the case of `COC(=O)c1c(Nc2cccc(-c3ccc(C#N)cc3)c2)c2nccnc2n(O)c1=O`, the IC50 was 5.56 µM in series [1] and 22.8 µM in series [2]. Further, the Ratio IC50 in series [3] was determined as 0.24. Further, the EC50 in series [4] is greater than 1.19 µM. In addition, it took 1.19 µM to reach half-maximal cytotoxicity in series [5] (CC50 at 120 h).
Consider `COC(=O)c1c(Nc2ccc(-c3cncnc3)cc2)c2nccnc2n(O)c1=O`, for which the values for the IC50 in series [1] and in series [2] were 3.24 µM and 1.49 µM, respectively. In addition, the Ratio IC50 in series [3] worked out at 2.17. The EC50 in series [4] is greater than 8.04 µM. In series [5], the CC50 at 120 h is 8.04 µM.
For `COC(=O)c1c(Nc2ccc(-c3ccc(C#N)cc3)cc2)c2nccnc2n(O)c1=O` the same measures were 1.77 µM, 1.18 µM, 1.5, greater than 0.34 µM and 0.34 µM.
Consider `COC(=O)c1c(Nc2ccc(-c3ccccc3)cc2)c2nccnc2n(O)c1=O`, for which the IC50 in series [1] was 5.25 µM; in series [2], greater than 25 µM. For the same compound, the EC50 in series [4] is greater than 7 µM. In series [5], this compound returned a half-maximal cytotoxic concentration (CC50) at 120 h of 7 µM.
For `COC(=O)c1c(Nc2ccc(-c3cccc(C#N)c3)cc2)c2nccnc2n(O)c1=O` the same measures were 13.3 µM, greater than 25 µM, greater than 5.68 µM and 5.68 µM.
Regarding `COC(=O)c1c(Nc2ccc(-c3ccc(OC)c(OC)c3)cc2)c2nccnc2n(O)c1=O`, the 50% inhibitory concentration (IC50) in series [1] was 5.9 µM; in series [2], greater than 25 µM. For the same compound, the EC50 in series [4] was greater than 1.47 µM. The same compound had a half-maximal cytotoxic concentration (CC50) at 120 h in series [5] of 1.47 µM.
For `COC(=O)c1c(Nc2cccc(-c3cccc(C#N)c3)c2)c2nccnc2n(O)c1=O`, the IC50 was 4.02 µM in series [1] and 0.25 µM in series [2]. Moreover, in series [3], the Ratio IC50 is 16.1. Moreover, the EC50 in series [4] was greater than 1.16 µM. Besides, in series [5], the CC50 at 120 h was found to be 1.16 µM.
For the compound `CC(C)c1ccc(O)c(=O)c(O)c1` [BETA-THUJAPLICINOL], the half-maximal inhibitory concentration (IC50) in series [1] came to 2.5 µM.

One may read the IC50 as the concentration at which inhibition is half-maximal. In general, EC50 refers to the midpoint of the concentration-response curve. Broadly, the CC50 is the concentration giving 50% cytotoxicity. Read a low CC50 as harm at low concentration.
